{"source": "ChEMBL document CHEMBL4052828", "about": "“Discovery of 4-((7H-Pyrrolo[2,3-d]pyrimidin-4-yl)amino)-N-(4-((4-methylpiperazin-1-yl)methyl)phenyl)-1H-pyrazole-3-carboxamide (FN-1501), an FLT3- and CDK-Kinase Inhibitor with Potentially High Efficiency against Acute Myelocytic Leukemia” (J Med Chem, 2018)", "key": {"MV4-11 [1]": {"system": "MV4-11", "assay": "Induction of apoptosis in human MV4-11 cells at 2 uM after 24 hrs by annexin V-FITC/propidium iodide staining-based flow cytometric method", "type": "functional, cell-based"}, "Lymphocyte": {"system": "Lymphocyte", "assay": "Cytotoxicity against human lymphocytes assessed as decrease in cell viability after 72 hrs by MTT assay", "type": "cell-based"}, "MV4-11 [2]": {"system": "MV4-11", "assay": "Induction of apoptosis in human MV4-11 cells assessed as late apoptotic cells at 0.5 uM after 24 hrs by annexin V-FITC/propidium iodide staining-based flow cytometric method (reference value: 2.54%)", "type": "functional"}, "[3]": {"biological_target": "Receptor-type tyrosine-protein kinase FLT3 (Homo sapiens) (UniProt P36888)", "sequence (P36888 whole entry)": "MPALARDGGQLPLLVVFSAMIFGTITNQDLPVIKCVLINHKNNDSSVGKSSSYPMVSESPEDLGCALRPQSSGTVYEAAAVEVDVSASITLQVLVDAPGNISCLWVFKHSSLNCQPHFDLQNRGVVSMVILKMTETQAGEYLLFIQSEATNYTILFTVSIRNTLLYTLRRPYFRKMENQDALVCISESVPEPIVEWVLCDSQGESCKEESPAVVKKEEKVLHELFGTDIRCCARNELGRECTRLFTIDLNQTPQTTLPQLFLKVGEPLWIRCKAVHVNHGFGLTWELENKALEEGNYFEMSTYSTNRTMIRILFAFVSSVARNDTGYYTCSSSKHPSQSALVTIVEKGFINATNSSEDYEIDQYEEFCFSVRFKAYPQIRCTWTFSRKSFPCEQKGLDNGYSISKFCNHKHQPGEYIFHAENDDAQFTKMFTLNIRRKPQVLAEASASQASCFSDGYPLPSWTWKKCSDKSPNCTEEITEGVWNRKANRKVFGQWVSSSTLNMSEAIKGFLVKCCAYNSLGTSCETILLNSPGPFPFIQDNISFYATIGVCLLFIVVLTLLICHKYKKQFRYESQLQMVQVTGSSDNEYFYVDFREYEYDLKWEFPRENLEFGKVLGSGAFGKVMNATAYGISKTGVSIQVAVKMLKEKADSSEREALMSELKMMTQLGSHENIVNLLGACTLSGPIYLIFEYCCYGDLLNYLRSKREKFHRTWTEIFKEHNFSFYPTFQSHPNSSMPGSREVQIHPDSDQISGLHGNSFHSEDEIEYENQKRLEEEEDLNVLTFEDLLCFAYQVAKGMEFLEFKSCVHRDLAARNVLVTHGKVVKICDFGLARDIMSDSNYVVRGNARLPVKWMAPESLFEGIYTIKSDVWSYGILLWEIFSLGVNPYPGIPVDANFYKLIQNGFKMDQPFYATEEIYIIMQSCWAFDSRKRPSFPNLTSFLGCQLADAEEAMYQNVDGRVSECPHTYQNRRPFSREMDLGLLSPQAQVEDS", "assay": "Inhibition of FLT3 phosphorylation in human MV4-11 cells assessed as decrease in STAT5 phosphorylation at 0.02 to 1 uM after 24 hrs by Western blot analysis", "type": "cell-based", "in_short": "(§1)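 MV4-11 cells treated with increasing concentrations of compound for 24 h. Lysates immunoblotted for phosphorylated FLT3, STAT5, ERK, AKT and Rb.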"}, "[4]": {"biological_target": "Receptor-type tyrosine-protein kinase FLT3 (Homo sapiens) (UniProt P36888)", "assay": "Inhibition of FLT3 phosphorylation in human MV4-11 cells assessed as decrease in ERK phosphorylation at 0.02 to 1 uM after 24 hrs by Western blot analysis", "type": "cell-based", "in_short": "as §1"}, "Homo sapiens": {"organism": "Homo sapiens", "assay": "Inhibition of CDK in human MV4-11 cells assessed as decrease in Rb phosphorylation at Ser807/811 after 24 hrs by Western blot analysis", "type": "cell-based", "in_short": "as §1"}, "CDK2/Cyclin A1": {"biological_target": "CDK2/Cyclin A1 (Homo sapiens, UniProt P24941)", "assay": "Inhibition of human CDK2/Cyclin A1 using histone H1 as substrate preincubated for 20 mins followed by [gamma-33P]-ATP addition measure after 120 mins by filter binding method", "type": "protein-complex assay", "in_short": "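Compound preincubated with kinase 20 min at room temperature. Filter-binding read-out, curve-fitted IC50; mean ± SD of three independent experiments.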"}, "[5]": {"assay": "Terminal half life in mouse liver microsomes by LC-MS/MS analysis", "type": "ADME, microsome", "conditions": "read-out: beta t1/2 (converted)", "in_short": "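Metabolic stability measured by incubating compound in human, rat, mouse, dog and monkey liver microsomes. Terminal t1/2 determined.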"}, "[6]": {"assay": "Intrinsic clearance in human liver microsomes by LC-MS/MS analysis", "type": "ADME, microsome", "conditions": "read-out: CLH"}, "[7]": {"assay": "Toxicity in ICR mouse administered via gavage measured for 12 days", "conditions": "in vivo, po"}, "[8]": {"assay": "Intrinsic clearance in rat liver microsomes by LC-MS/MS analysis", "type": "ADME, microsome", "conditions": "read-out: CLH"}, "MV4-11 [9]": {"system": "MV4-11", "assay": "Induction of apoptosis in human MV4-11 cells assessed as early apoptotic cells at 2 uM after 24 hrs by annexin V-FITC/propidium iodide staining-based flow cytometric method (reference value: 3.54%)", "type": "functional"}, "MV4-11 [10]": {"system": "MV4-11", "assay": "Induction of apoptosis in human MV4-11 cells assessed as late apoptotic cells at 2 uM after 24 hrs by annexin V-FITC/propidium iodide staining-based flow cytometric method (reference value: 2.54%)", "type": "functional"}, "Mus musculus": {"system": "Mus musculus", "assay": "Toxicity in nu/nu mouse xenografted with human MV4-11 cells assessed as body weight loss at 15 to 40 mg/kg, iv qd administered for 21 days measuring during compound dosing", "type": "organism-based", "conditions": "in vivo, 504 h", "in_short": "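Female nu/nu mice carried established MV4-11 xenografts. Once tumors reached 200 mm3, mice were grouped and given compound or vehicle by intravenous injection once daily at 15, 30 or 40 mg/kg/d for 21 days. A Cytarabine arm received 50 mg/kg/d iv. Body weight was tracked during dosing and expressed relative to initial weight set as 100%.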"}, "MV4-11 [11]": {"system": "MV4-11", "assay": "Induction of apoptosis in human MV4-11 cells assessed as early apoptotic cells at 0.2 uM after 24 hrs by annexin V-FITC/propidium iodide staining-based flow cytometric method (reference value: 3.54%)", "type": "functional"}, "[12]": {"assay": "Intrinsic clearance in mouse liver microsomes by LC-MS/MS analysis", "type": "ADME, microsome", "conditions": "read-out: CLH"}, "MGC-803": {"system": "MGC-803", "assay": "Growth inhibition of human MGC803 cells after 72 hrs by CellTiter-Glo assay", "type": "functional", "conditions": "MGC-803, 72 h"}, "MV4-11 [13]": {"system": "MV4-11", "assay": "Antitumor activity against human MV4-11 cells xenografted in nu/nu mouse assessed as tumor regression at 30 mg/kg, iv qd measured on day 21 relative to vehicle-treated control", "type": "functional"}, "MV4-11 [14]": {"system": "MV4-11", "assay": "Induction of apoptosis in human MV4-11 cells assessed as early apoptotic cells at 0.5 uM after 24 hrs by annexin V-FITC/propidium iodide staining-based flow cytometric method (reference value: 3.54%)", "type": "functional"}, "MV4-11 [15]": {"system": "MV4-11", "assay": "Growth inhibition of human MV4-11 cells after 72 hrs by CellTiter-Glo assay", "type": "functional, cell-based", "conditions": "MV4-11, 72 h", "in_short": "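MV4-11 cells grown in IMDM with 10% FBS, 2% L-glutamine and 1% pen/strep at 37 °C, 5% CO2. Seeded at 10000 cells/well and exposed to compound at various concentrations for 72 h. Viability read by CellTiter-Glo luminescence.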"}, "HCT-116": {"system": "HCT-116", "assay": "Cell cycle arrest in human HCT116 cells assessed as accumulation at G2/M phase at 0.1 to 1 uM after 24 hrs by propidium iodide/BrdU staining-based flow cytometric method", "type": "functional", "in_short": "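Cells treated with compound for 24 h, then fixed. Double-stained with propidium iodide and BrdU for flow cytometric analysis of cell cycle distribution.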"}, "MV4-11 [16]": {"system": "MV4-11", "assay": "Induction of apoptosis in human MV4-11 cells assessed as late apoptotic cells at 1 uM after 24 hrs by annexin V-FITC/propidium iodide staining-based flow cytometric method (reference value: 2.54%)", "type": "functional"}, "CDK6/cyclin D1": {"biological_target": "CDK6/cyclin D1 (Homo sapiens, UniProt Q00534)", "sequence (P24385 whole entry)": "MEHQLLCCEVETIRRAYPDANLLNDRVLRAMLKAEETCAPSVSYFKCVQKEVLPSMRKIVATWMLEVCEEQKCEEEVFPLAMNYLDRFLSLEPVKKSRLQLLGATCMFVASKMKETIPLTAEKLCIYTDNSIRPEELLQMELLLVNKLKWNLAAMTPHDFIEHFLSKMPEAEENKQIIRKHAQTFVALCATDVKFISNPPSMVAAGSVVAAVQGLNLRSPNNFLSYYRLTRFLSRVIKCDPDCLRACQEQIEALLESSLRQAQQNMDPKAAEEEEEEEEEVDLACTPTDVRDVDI", "sequence (Q00534 whole entry)": "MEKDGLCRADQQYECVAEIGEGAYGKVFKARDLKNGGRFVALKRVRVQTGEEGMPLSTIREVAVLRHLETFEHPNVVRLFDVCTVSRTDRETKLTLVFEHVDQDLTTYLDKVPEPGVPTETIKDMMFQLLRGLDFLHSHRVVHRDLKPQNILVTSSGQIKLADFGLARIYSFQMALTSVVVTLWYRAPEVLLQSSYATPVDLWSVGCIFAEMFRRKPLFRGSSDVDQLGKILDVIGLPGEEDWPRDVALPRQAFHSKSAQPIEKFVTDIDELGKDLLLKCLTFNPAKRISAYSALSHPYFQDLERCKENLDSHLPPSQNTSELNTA", "assay": "Inhibition of human CDK6/Cyclin D1 using RB protein as substrate preincubated for 20 mins followed by [gamma-33P]-ATP addition measure after 120 mins by filter binding method", "type": "protein-complex assay", "in_short": "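Compound preincubated with kinase 20 min at room temperature. Reaction started with 10 μM [γ-33P]ATP and run 120 min at 25°C. Filter-binding read-out, curve-fitted IC50; mean ± SD of three independent experiments.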"}}, "note": "pIC50: −log10 of the molar value. Calls of active or inactive are those of the source. No cut-off for these calls is given here."}
{"smiles": "CN1CCN(Cc2ccc(NC(=O)c3n[nH]cc3Nc3ncnc4[nH]ccc34)cc2)CC1", "values": [{"measurement": "Activity", "setting": "MV4-11 [1]", "result": "Dose-dependent effect"}, {"measurement": "pIC50", "setting": "Lymphocyte", "result": 6.31}, {"measurement": "Activity", "setting": "MV4-11 [2]", "result": 13.44, "unit": "%"}, {"measurement": "inhibition", "setting": "[3]", "result": "Active"}, {"measurement": "inhibition", "setting": "[4]", "result": "Active"}, {"measurement": "inhibition", "setting": "Homo sapiens", "result": "Dose-dependent effect"}, {"measurement": "pIC50", "setting": "CDK2/Cyclin A1", "result": 8.61}, {"measurement": "half-life", "setting": "[5]", "result": 39.6, "unit": "min"}, {"measurement": "CLint scaled", "setting": "[6]", "result": 13.3, "unit": "mL/min/kg"}, {"measurement": "LD50 at 288 h", "setting": "[7]", "result": 186, "unit": "mg/kg"}, {"measurement": "CLint scaled", "setting": "[8]", "result": 40.3, "unit": "mL/min/kg"}, {"measurement": "Activity", "setting": "MV4-11 [9]", "result": 54.13, "unit": "%"}, {"measurement": "Activity", "setting": "MV4-11 [10]", "result": 24.17, "unit": "%"}, {"measurement": "Activity", "setting": "Mus musculus", "result": "Non-Toxic"}, {"measurement": "Activity", "setting": "MV4-11 [11]", "result": 15.02, "unit": "%"}, {"measurement": "CLint scaled", "setting": "[12]", "result": 139, "unit": "mL/min/kg"}, {"measurement": "GI50", "setting": "MGC-803", "result": 370, "unit": "nM"}, {"measurement": "Activity", "setting": "MV4-11 [13]", "result": 78.95, "unit": "%"}, {"measurement": "Activity", "setting": "MV4-11 [14]", "result": 28.54, "unit": "%"}, {"measurement": "pIC50", "setting": "MV4-11 [15]", "result": 8.10}, {"measurement": "Activity", "setting": "HCT-116", "result": "Active"}, {"measurement": "Activity", "setting": "MV4-11 [16]", "result": 14.79, "unit": "%"}, {"measurement": "pIC50", "setting": "CDK6/cyclin D1", "result": 8.71}]}
